Test results from ChEMBL document CHEMBL1130431, “Synthesis and biochemical evaluation of N-(4-phenylthiazol-2-yl)benzenesulfonamides as high-affinity inhibitors of kynurenine 3-hydroxylase” (J Med Chem, 1997).
pIC50, pKi: −log10 of the molar value.

Key:
[1] = target: T1, Kynurenine 3-monooxygenase (Rattus norvegicus, UniProt O88867); test: Inhibition of rat kidney Kynurenine 3-hydroxylase.
Outline: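 The enzyme source was a crude mitochondrial fraction from rat kidney. The assay used 0.1 M K-phosphate pH 7.4 with 100 µM L-kynurenine plus 0.1 µCi L-[3-3H]kynurenine, 200 µM NADPH, and an NADPH-regenerating system, with 30 µg protein. Inhibitor was preincubated 15 min at 37 °C, then the reaction ran 10 min at 37 °C. Charcoal removed substrate and 3H2O was counted.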

[2] = target: T1, Kynurenine 3-monooxygenase; test: Inhibitory constant against Kynurenine 3-hydroxylase
Outline: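 Competitive-inhibition kinetics on rat kidney crude mitochondrial kynurenine 3-hydroxylase. L-[3-3H]kynurenine saturation experiments with NADPH 200 μM plus a glucose 6-phosphate regenerating system, in 0.1 M potassium phosphate pH 7.4 at 37 °C. No preincubation; the enzyme was added to start the reaction. Read-out was tritiated water counted after charcoal removal of substrate. Ki was taken from replots of apparent Km versus inhibitor concentration; three experiments.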

[3] = target: Kynurenine 3-monooxygenase (Rattus norvegicus) (UniProt O88867); test: Compound was evaluated for ex vivo inhibition of Kynurenine 3-hydroxylase activity in kidney of rat after injecting perorally; assay type: tissue-based
Outline: (§1)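 Rats got oral doses in 0.1% Tween-80 suspension (0.5 mL/100 g), five or six doses with four or five animals per dose, and were decapitated 2 h later. Kidney or liver was homogenized in 9 volumes of 0.32 M sucrose/5 mM Tris-HCl pH 7.4 with 0.5 mM PMSF. 25 µL homogenate was assayed by [3H]water release with 2 min incubation.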

[4] = target: Kynurenine 3-monooxygenase (Rattus norvegicus) (UniProt O88867); test: Compound was evaluated for ex vivo inhibition of Kynurenine 3-hydroxylase activity in liver of rat after injecting perorally; assay type: tissue-based; outline: as §1
[5] = test system: Kynurenine 3-monooxygenase (Meriones unguiculatus); test: Compound was evaluated for ex vivo inhibition of Kynurenine 3-hydroxylase activity in brain from Gerbils after injecting perorally; conditions: Gerbillinae
[6] = test system: Kynurenine 3-monooxygenase (Meriones unguiculatus); test: Compound was evaluated for ex vivo inhibition of Kynurenine 3-hydroxylase activity in Kidney from Gerbils after injecting perorally; conditions: Gerbillinae
[7] = test system: Kynurenine 3-monooxygenase (Meriones unguiculatus); test: Compound was evaluated for ex vivo inhibition of Kynurenine 3-hydroxylase activity in Liver from Gerbils after injecting perorally; conditions: Gerbillinae

Kynurenine 3-monooxygenase (Rattus norvegicus), sequence (O88867 whole entry, looked up): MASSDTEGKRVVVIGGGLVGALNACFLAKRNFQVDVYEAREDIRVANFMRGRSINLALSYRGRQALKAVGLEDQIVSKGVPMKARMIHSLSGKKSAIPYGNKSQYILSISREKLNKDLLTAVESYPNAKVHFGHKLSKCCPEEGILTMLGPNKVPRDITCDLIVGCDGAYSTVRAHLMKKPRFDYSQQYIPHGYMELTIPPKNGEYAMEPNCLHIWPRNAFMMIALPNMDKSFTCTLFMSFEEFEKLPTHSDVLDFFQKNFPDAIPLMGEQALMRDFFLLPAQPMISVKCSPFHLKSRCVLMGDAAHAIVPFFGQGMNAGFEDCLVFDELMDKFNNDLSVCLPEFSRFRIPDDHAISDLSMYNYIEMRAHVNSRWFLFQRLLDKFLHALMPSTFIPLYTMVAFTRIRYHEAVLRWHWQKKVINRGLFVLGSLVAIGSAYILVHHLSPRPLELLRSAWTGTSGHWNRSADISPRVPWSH
T1 sequence (O88867 whole entry): as the sequence (O88867 whole entry, looked up) above

| SMILES | pIC50 [1] | also measured |
| --- | --- | --- |
| Cc1ccc(S(=O)(=O)Nc2nc(-c3ccccc3)cs2)cc1 | 6.33 | – |
| O=[N+]([O-])c1cccc(-c2csc(NS(=O)(=O)c3ccccc3)n2)c1 | 6.70 | – |
| Cc1ccc(-c2csc(NS(=O)(=O)c3ccc(C)cc3)n2)cc1 | 7.12 | – |
| CC(C)c1ccc(S(=O)(=O)Nc2nc(-c3cccc([N+](=O)[O-])c3)cs2)cc1 | 6.00 | – |
| NC(CC(=O)c1ccc(Cl)c(Cl)c1)C(=O)O (stereo unspecified) | 6.63 | pKi [2]: 7.02; ED50 [3]: 25.1 µmol/kg; ED50 [4]: 222 µmol/kg |
| Nc1ccc(S(=O)(=O)Nc2nc(-c3cc(C(F)(F)F)ccc3F)cs2)cc1 | 7.72 | ED50 [3]: 1.1 µmol/kg; ED50 [4]: 4.6 µmol/kg |
| O=C(O)CCC(=O)c1cccc([N+](=O)[O-])c1 | 5.24 | – |
| NC(CC(=O)c1cccc([N+](=O)[O-])c1)C(=O)O (stereo unspecified) | 6.11 | – |
| O=[N+]([O-])c1cccc(-c2csc(NS(=O)(=O)c3ccc(Cl)cc3)n2)c1 | 7.08 | – |

More lines, in order of rising pIC50 [1], values ahead:

| pIC50 [1] | SMILES | also measured |
| --- | --- | --- |
| 5.57 | O=C(O)c1[cH-]c(-c2cccc([N+](=O)[O-])c2)[o+]n1 | – |
| 5.94 | O=[N+]([O-])c1cccc(-c2cc(-c3nn[nH]n3)no2)c1 | – |
| 6.62 | COc1ccc(-c2csc(NS(=O)(=O)c3ccc(C)cc3)n2)cc1 | – |
| 6.92 | O=[N+]([O-])c1cccc(-c2csc(NS(=O)(=O)c3ccc(Cl)c(Cl)c3)n2)c1 | – |
| 6.94 | Cc1ccc(S(=O)(=O)Nc2nc(-c3ccc(O)c(C)c3)cs2)cc1 | – |
| 7.25 | Cc1ccc(S(=O)(=O)Nc2nc(-c3ccc(Cl)c(Cl)c3)cs2)cc1 | – |
| 7.25 | Cc1ccc(S(=O)(=O)Nc2nc(-c3ccc(Cl)cc3)cs2)cc1 | – |
| 7.29 | COc1ccc(S(=O)(=O)Nc2nc(-c3cccc([N+](=O)[O-])c3)cs2)cc1 | ED50 [3]: 3 µmol/kg; ED50 [4]: 9 µmol/kg |
| 7.32 | Cc1ccc(S(=O)(=O)Nc2nc(-c3cccc([N+](=O)[O-])c3)cs2)cc1 | ED50 [3]: 13.3 µmol/kg; ED50 [4]: 33.4 µmol/kg |
| 7.40 | Nc1ccc(S(=O)(=O)Nc2nc(-c3cccc([N+](=O)[O-])c3)cs2)cc1 | – |
| 7.41 | COc1ccc(S(=O)(=O)Nc2nc(-c3cc(C(F)(F)F)ccc3F)cs2)cc1OC | ED50 [5]: 5.2 µmol/kg; ED50 [3]: 6.6 µmol/kg; ED50 [4]: 5.3 µmol/kg; ED50 [6]: 1.8 µmol/kg; ED50 [7]: 0.9 µmol/kg |
| 7.43 | COc1ccc(S(=O)(=O)Nc2nc(-c3cccc([N+](=O)[O-])c3)cs2)cc1OC | pKi [2]: 8.32 |
